Measurements: publication PMC11105966 (Journal of medicinal chemistry, 2024)
Converted amounts (≈) assume the structure as drawn. “And” between values parts separate entries of the source, which are not always exact repeats. Equal entries are not always repeated. Where two headings read alike, the source gives them in different places. Values belong to the molecule of their own block, whether it stands above or below them.

How the values were obtained:
MCF7 cells = test: MTT cytotoxicity assay, MCF7 cells; type: cell-based, human
In short: (§1)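 Cells seeded at 4000–7000 per well in 10% FBS medium. Lines were grown at 37°C, 5% CO2: MCF-7, LM3–3, BT-20 and BT-474 in DMEM/10% FBS; MDA-MB-468 in RPMI 1640/5% FBS; SUM159PT in Ham's F-12/5% FBS with insulin and hydrocortisone. At 70–80% confluence, test compound was added at 0.2–1000 nM for 72 h, then MTT. Viability relative to untreated cells; IC50 from Hill-slope fit.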

[1] = molecular target: DNA-bound ER/SRC-3/P300 complex (Homo sapiens, UniProt Q9Y6Q9); test: Biotinylated ERE pull-down assay; type: biochemical
In short: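 Baculovirus-expressed, affinity-purified His-SRC-3-flag was incubated with test compound or vehicle for 30 min on ice, 0.1 μg protein. Then 0.1 μg recombinant ERα and His-p300 and an ERE-containing DNA oligo were added with 1 μM 17-β estradiol for 1 h on ice. The ER complex was pulled down and bound SRC-3 and p300 quantified by western blot.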

[2] = mice; cited from earlier work
[3] = Full pharmacokinetic profile, IV and oral, CD-1 mice; type: in vivo; details: male, CD-1, mouse, plasma; for Cmax: po, 10 mg/kg
In short: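 Male mice, 6 weeks, n=3 per route. Test compound in 20% DMSO, 16% PEG, 4% dextrose in PBS: IV 1 mg/kg (0.5 mg/mL) or oral gavage 10 mg/kg (1 mg/mL). 10 μL blood taken from 2 or 15 min to 48 h. Plasma measured by LC-MS/MS against 0.5–1000 ng/mL calibration standards with four QC levels. Non-compartmental extravascular PK fit.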

[4] = Stability in human plasma; type: in vitro ADME; details: Fig S2
[5] = Maximum tolerated dose / tolerability in mice; type: in vivo
hERG = hERG (Homo sapiens, UniProt Q12809); type: cell-based
[6] = tested on: mouse primary hepatocytes; test: MTT cytotoxicity assay, mouse primary hepatocytes; type: cell-based; details: for IC50: Mus musculus, Hepatocyte; for toxicity in mouse primary hepatocytes: up to 1000 nM
In short: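 Primary hepatocytes were isolated by collagenase perfusion from an adult female CD-1 mouse. They were maintained in M199 medium with 10% FBS at 37°C, 5% CO2.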

Percentage of free drug = type: in vitro ADME
AR-PDX tumor cells 118b = test: Intra-femoral bone metastasis mouse model of prostate cancer; type: in vivo, SCID mice; details: 10 mg/kg/day i.p., four weeks; for reduction in femur volume compared to vehicle: CT imaging
In short: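 1 × 10^5 AR-PDX 118b cells were injected […] into male SCID mice aged 8–9 weeks. Two weeks later, n=9 per group received vehicle or 10 mg/kg/day i.p. for 4 weeks; x-ray imaging every two weeks. Femurs were collected at the end. CT 3D reconstruction was done on 5 femurs per group, plus histology; tumor/femur area ratio. Left femur as negative control.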

Water solubility = type: physicochemical
[7] = tested on: seven human cancer cell lines known to overexpress SRC-3; test: MTT cytotoxicity, panel of seven human cancer cell lines; type: cell-based; details: read-out: IC50 values across the cancer cell lines
In short: as §1

LNCaP cells = test: LNCaP xenograft mouse model; type: in vivo, SCID mice
In short: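 1×10^7 LNCaP cells were implanted subcutaneously on both sides of the back of male SCID mice. Daily 10 mg/kg i.p. dosing or vehicle started 4 weeks after inoculation and ran for 4 weeks. Tumor size (length × width × width/2) measured weekly. Survival endpoint was tumor diameter of 3.0 cm. Ki67, cleaved caspase 3 and CD31 IHC on tumor sections at the end of treatment.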

Panc-1-Luc cells = test: Orthotopic Panc-1 PDAC mouse model; type: in vivo, SCID mice; details: 10 mg/kg i.p. once per day, 8 weeks, orthotopic PDAC mice
In short: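 0.5×10^6 Panc-1-Luc cells were implanted orthotopically in the pancreas of male SCID mice aged 8 weeks. Mice were randomized by luciferase imaging (n=5 per group). From day 8, test compound 10 mg/kg i.p. or vehicle was given daily. Luciferase imaging and body weight were recorded weekly; tumors harvested at day 63.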

[8] = tested on: 78 targets, including GPCRs, ion channel, receptors, kinase, enzymes and transporters; test: SafetyScreen panel against 78 targets; details: at 10 μM
In short: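 Commercial off-target safety panel covering GPCR (calcium flux agonist/antagonist, cAMP), ion channel (hERG blocker) and non-kinase enzyme assays. Test compound was screened at 10 μM, with RC50 values determined for interacting targets.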

PANC-1-shSRC-3.1 cells = test: MTT viability, SRC-3 knock-down cells shSRC-3.1; type: cell-based, human; details: PANC-1 shSRC-3.1 and shSRC-3.2 vs control/parental cells
In short: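 SRC-3 was stably knocked down in PANC-1 cells with lentiviral shRNAs (shSRC-3.1, shSRC-3.2; shCtrl control), and SRC-3 levels were checked by western blot. Cells were treated with varying doses of test compound for 72 h and viability read by MTT. The IC50 of knock-down cells was compared with that of control cells to give the fold change.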

MDA-MB-468 cells = test: Wash-out experiment in MDA-MB-468 cell line; type: cell-based, human; details: drug washed out with PBS, total incubation 72 h, MTT
In short: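 MDA-MB-468 cells were grown in RPMI 1640 with 5% FBS. They were exposed to test compound for varying durations, washed with PBS, and kept in culture to a total of 72 h. Viability was read by MTT, and EC50 and EC90 were derived for each exposure time.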

[9] = tested on: prostate cancer PDX organoids; test: Inhibition assay in prostate cancer PDX organoids; type: cell-based, human; details: 2 weeks treatment
In short: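 Tumors grown in SCID mice were digested with collagenase I and III to single cells. 20000 cells were embedded in collagen gel, set 20 min at 37°C, then cultured overnight at 37°C, 5% CO2. Test compound or vehicle given for 14 days, at least 5 wells per dose. Organoids imaged and counted on day 14; Student t test.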

[10] = cytotoxicity to MCF7 cells, MTT assay, 72 h, mean of triplicate

Sequence of hERG (Q12809 whole entry): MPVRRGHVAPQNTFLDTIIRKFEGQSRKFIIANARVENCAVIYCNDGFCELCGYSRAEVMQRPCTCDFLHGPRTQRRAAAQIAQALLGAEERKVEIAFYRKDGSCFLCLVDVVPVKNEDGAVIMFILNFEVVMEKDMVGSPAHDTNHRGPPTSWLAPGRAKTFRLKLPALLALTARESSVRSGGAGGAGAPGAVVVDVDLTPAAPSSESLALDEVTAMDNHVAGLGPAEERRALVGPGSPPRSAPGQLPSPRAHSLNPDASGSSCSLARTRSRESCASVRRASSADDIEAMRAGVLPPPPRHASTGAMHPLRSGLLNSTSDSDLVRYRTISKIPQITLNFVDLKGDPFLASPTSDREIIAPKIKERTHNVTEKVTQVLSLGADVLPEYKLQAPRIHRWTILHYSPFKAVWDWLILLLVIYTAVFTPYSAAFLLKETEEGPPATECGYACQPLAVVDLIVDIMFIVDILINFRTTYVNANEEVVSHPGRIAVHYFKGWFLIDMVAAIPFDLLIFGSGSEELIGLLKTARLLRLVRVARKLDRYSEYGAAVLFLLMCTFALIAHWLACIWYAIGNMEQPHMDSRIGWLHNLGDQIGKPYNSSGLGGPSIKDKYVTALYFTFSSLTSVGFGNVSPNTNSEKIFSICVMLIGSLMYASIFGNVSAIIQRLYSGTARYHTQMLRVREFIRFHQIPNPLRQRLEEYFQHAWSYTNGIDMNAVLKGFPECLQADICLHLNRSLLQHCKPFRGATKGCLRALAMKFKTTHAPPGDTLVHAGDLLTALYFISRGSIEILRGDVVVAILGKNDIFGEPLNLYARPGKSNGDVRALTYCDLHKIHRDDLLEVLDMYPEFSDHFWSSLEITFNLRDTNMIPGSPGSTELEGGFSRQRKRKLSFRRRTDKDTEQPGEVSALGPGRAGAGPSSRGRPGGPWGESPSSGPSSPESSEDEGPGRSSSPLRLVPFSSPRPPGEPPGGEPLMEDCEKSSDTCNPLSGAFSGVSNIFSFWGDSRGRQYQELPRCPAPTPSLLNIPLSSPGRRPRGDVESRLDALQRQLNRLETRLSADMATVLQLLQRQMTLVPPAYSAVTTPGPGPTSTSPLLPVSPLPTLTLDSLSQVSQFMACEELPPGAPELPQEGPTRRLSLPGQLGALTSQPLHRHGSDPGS
Sequence of DNA-bound ER/SRC-3/P300 complex (Q9Y6Q9 whole entry, one chain of several): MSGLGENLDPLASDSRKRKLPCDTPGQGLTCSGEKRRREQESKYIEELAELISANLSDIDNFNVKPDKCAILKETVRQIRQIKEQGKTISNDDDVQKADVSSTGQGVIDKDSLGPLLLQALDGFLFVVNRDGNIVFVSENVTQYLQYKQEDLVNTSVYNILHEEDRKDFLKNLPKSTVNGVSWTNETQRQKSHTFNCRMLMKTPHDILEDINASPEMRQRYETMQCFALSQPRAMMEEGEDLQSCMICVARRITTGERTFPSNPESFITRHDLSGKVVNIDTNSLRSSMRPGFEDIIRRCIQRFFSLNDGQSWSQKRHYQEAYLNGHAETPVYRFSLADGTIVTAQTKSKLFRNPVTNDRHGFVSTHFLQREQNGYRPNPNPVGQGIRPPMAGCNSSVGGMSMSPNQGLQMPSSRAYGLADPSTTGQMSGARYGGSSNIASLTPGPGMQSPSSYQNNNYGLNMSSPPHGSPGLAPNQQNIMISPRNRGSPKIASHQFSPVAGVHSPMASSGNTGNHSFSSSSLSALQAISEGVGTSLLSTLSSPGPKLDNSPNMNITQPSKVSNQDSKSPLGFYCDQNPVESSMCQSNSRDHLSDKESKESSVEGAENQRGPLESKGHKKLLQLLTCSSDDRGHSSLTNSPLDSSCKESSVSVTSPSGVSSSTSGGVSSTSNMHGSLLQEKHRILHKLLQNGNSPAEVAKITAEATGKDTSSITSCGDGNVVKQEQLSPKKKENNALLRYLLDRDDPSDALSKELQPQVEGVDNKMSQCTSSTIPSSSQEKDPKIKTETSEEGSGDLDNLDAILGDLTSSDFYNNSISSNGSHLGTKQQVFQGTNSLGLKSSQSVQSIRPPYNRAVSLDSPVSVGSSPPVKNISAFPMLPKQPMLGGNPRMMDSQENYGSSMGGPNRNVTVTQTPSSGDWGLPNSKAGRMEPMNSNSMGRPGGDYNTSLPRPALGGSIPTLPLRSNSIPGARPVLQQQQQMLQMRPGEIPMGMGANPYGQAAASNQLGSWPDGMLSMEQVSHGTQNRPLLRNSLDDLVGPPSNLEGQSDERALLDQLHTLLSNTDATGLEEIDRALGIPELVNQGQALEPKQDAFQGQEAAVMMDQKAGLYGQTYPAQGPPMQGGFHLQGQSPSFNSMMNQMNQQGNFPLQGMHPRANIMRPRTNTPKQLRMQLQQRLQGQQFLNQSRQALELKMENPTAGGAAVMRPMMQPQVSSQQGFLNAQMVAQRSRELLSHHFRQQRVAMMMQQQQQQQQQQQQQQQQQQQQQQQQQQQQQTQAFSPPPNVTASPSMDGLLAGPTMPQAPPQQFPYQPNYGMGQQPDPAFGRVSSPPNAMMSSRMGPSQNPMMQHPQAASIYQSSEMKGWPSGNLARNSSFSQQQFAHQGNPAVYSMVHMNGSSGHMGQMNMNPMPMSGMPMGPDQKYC

Molecule: 1-(1-methyl-1H-benzo[d]imidazol-2-yl)-3-(pyridin-2-yl)-1H-pyrazol-5-ol [compound 12]
IC50 (MCF7 cells; [10]): > 1000 nM

Molecule: 6-((E)-1-(((E)-5,6-dichloro-1-methyl-1,3-dihydro-2H-benzo[d]imidazol-2-ylidene)hydrazineylidene)ethyl)nicotinamide [6g]
IC50 (MCF7 cells; [10]): 2.7 nM

Molecule: 6-((E)-1-(((E)-5,6-difluoro-1-methyl-1,3-dihydro-2H-benzo[d]imidazol-2-ylidene)hydrazineylidene)ethyl)-N-hydroxynicotinamide [6m]
IC50 (MCF7 cells; [10]): > 1000 nM

effect on the ER complex ([1]; at 1.5 μM): did not affect the ER complex
Molecule: C/C(=N\NC1Oc2ccccc2N1C)c1ccc(F)cn1 (stereo not drawn) [8a, (E)-2-(2-(1-(5-fluoropyridin-2-yl)ethylidene)hydrazineyl)-3-methyl-2,3-dihydrobenzo[d]oxazole]
IC50 (MCF7 cells; Homo sapiens, MCF7, 72 h): > 1000 nM

Molecule: C/C(=N\Nc1nc2ccccc2n1C)c1ccccn1 [SI-2]
plasma half-life [2]: 1 h and ~ 1 h

Molecule: C/C(=N\Nc1nc2cc(F)c(F)cc2n1C)c1ncccn1 [SI-10, (E)-5,6-difluoro-1-methyl-2-(((E)-1-(pyrimidin-2-yl)ethylidene)hydrazineylidene)-2,3-dihydro-1H-benzo[d]imidazole]
AUC(0-t) ([3]; iv, 1 mg/kg): 0.29 µM·h
Cmax [3]: 1140 nM
stability in human plasma [4]: excellent stability
body weight ([5]; 50 mg/kg or 100 mg/kg, once per day, 4 weeks): did not cause any loss of body weight
acute tolerability ([5]; oral administration up to 100 mg/kg (highest dose tested)): did not cause appreciable stress
hERG inhibition (hERG; at 30 μM): did not show appreciable hERG inhibition
IC50 [6]: > 1000 nM
toxicity in mouse primary hepatocytes [6]: did not observe any toxicity
percentage of free drug (Percentage of free drug): 6.6%
decrease of ratio of tumor area to femur area (AR-PDX tumor cells 118b): over 50%
reduction in femur volume compared to vehicle (AR-PDX tumor cells 118b): > 55%
solubility (Water solubility): 22.8 µM (≈ 6.89 µg/mL)
IC50 [7]: 1 to 32 nM
mouse survival (LNCaP cells; 10 mg/kg i.p. once per day, 3.0 cm tumor diameter endpoint): significantly prolonged
cleaved caspase 3 positive tumor cells (LNCaP cells; IHC at end of treatment, vehicle 2%): Approximately 10%
Ki67 positive cells in tumors (LNCaP cells; IHC at end of treatment, vehicle more than 50% positive): significantly lower

Molecule: C/C(=N\N=c1/[nH]c2cc(F)c(F)cc2n1C)c1ccc(F)cn1 [SI-12, (E)-5,6-difluoro-2-(((E)-1-(5-fluoropyridin-2-yl)ethylidene)hydrazineylidene)-1-methyl-2,3-dihydro-1H-benzo[d]imidazole]
body weight (Panc-1-Luc cells): did not cause any mice body weight change
interactions with other targets of the panel [8]: minimal
AUC(0-t) ([3]; iv, 1 mg/kg): 2.31 µM·h
half-life ([3]; iv, 1 mg/kg): 22 h
Cmax [3]: 2740 nM
stability in human plasma [4]: excellent stability
hERG inhibition (hERG; at 10 μM): moderate hERG inhibition
IC50 [6]: > 1000 nM
toxicity in mouse primary hepatocytes [6]: did not observe any toxicity
fold reduction of potency in SRC-3 knock-down cells vs control cells (PANC-1-shSRC-3.1 cells): approximately 5 fold
fold reduction of potency in SRC-3 knock-down cells vs control cells (PANC-1-shSRC-3.1 cells; listed as SI-12 (6c)): 4.7 ~5.8 fold
percentage of free drug (Percentage of free drug): 2.2%
decrease of ratio of tumor area to femur area (AR-PDX tumor cells 118b): over 50%
reduction in femur volume compared to vehicle (AR-PDX tumor cells 118b): > 55%
solubility (Water solubility): 3.8 µM (≈ 1.21 µg/mL)
treatment time sufficient to achieve maximal cytotoxicity (MDA-MB-468 cells): 3 to 6 h
formation and growth of organoids [9]: effectively suppressed
recruitment of SRC-3 and p300 in the ER complex ([1]; at 0.15 μM, SRC-3 protein 0.13 μM): significantly decreased

Molecule: (E)-2-(2-(1-(5-fluoropyridin-2-yl)ethylidene)hydrazineyl)-3-methyl-2,3-dihydrobenzo[d]thiazole [8b]
IC50 (MCF7 cells; [10]): > 1000 nM

Molecule: methyl 6-((E)-1-(((E)-5,6-dichloro-1-methyl-1,3-dihydro-2H-benzo[d]imidazol-2-ylidene)hydrazineylidene)ethyl)nicotinate [6f]
IC50 (MCF7 cells; [10]): 2.9 nM
